Source: PubChem (Sanford-Burnham Center for Chemical Genomics)
SUMO1-SIM PPI – modulators of SUMO1 protein-protein interactions, primary screen, biochemical, uHTS; Small ubiquitin-related modifier 1 (Homo sapiens), P63165; SUMO1 binding to a labelled peptide, TR-FRET, 1 h; inhibition, % at 20 µM; 0.33% of 360,000 active; AID 602429, 2012; in the data active = inhibition above about 37%
Target sequence (P63165 whole entry, looked up): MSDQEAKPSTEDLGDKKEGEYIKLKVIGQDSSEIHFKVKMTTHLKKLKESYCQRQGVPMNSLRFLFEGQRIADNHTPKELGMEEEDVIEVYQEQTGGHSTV
Rpn11 block – Rpn11 (PSMD14) deubiquitinase inhibitors, primary screen, biochemical, fluorescence polarization, uHTS. 0.59% of 360,000 active. AID 588493, 2011. inhibition, % at 20 µM. 26S proteasome non-ATPase regulatory subunit 14 (Homo sapiens), O00487. human 26S proteasome, Ub4-pepOG fluorescence polarization; 20S core pre-blocked with epoxomicin;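 active = inhibition at 20 µM, scaled to each plate's controls, above about 33%, limit read from the data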
Target sequence (O00487 whole entry, looked up): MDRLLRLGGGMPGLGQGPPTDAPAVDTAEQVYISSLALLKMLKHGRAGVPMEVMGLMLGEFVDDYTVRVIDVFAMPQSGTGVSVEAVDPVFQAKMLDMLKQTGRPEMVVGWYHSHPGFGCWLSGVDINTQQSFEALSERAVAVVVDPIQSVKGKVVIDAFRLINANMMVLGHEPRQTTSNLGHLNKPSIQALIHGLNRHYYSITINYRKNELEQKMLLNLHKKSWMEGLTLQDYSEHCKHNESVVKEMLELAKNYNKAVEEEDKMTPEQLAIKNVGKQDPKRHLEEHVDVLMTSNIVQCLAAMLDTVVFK
STEP block – STEP phosphatase inhibitors, primary screen, biochemical, fluorescence intensity, uHTS | inhibition, % at 20 µM | 0.25% of 360,000 active | AID 588621, 2011 | recombinant STEP, OMFP fluorogenic substrate | Tyrosine-protein phosphatase non-receptor type 5 (Homo sapiens), P54829;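 active = inhibition at 20 µM, scaled per plate between control wells, above about 37%, limit read from the data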;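 also: 0% = DMSO with enzyme and substrate and 100% = substrate only without enzyme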
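medium = Bis-Tris buffer pH 6.0, 2.5 mM DTT, 0.005% Tween 20 | test system = STEP (striatal-enriched tyrosine phosphatase) enzyme, cell-free | measure = normalized % inhibition | compound dosing = 20 µM, 1% DMSO | also added = 25 µM OMFP | schedule = reaction 20 min, ambient temperature | measured by = fluorescence read at 480 nm ex / 540 nm em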
Scp1 inh – Scp-1 phosphatase inhibitors, primary screen, biochemical, colorimetric, uHTS; Carboxy-terminal domain RNA polymerase II polypeptide A small phosphatase 1 (Homo …; Recombinant Scp1, phosphopeptide, malachite green phosphate absorbance; inhibition, % at 20 µM; 0.88% of 340,000 active;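 active = inhibition above about 50% at 20 µM, limit read from the data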;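 also: plate controls were DMSO wells with enzyme for no effect and wells lacking enzyme for full effect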
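Test system: SCP-1 catalytic domain; Buffer or medium: Acidic Tris acetate buffer with magnesium and detergent; Also added: Phosphorylated 17-residue peptide substrate; Compound: single 20 µM dose, 1% DMSO; Schedule: enzyme reaction 45 min at room temperature, colour 5 min, stabilisation 30 min; Signal: Phosphate-binding colour reagent, absorbance read at 630 nm.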
LMPTP block – LMPTP phosphatase inhibitors, primary screen, biochemical, fluorescence intensity, uHTS; recombinant LMPTP-A, OMFP fluorogenic substrate; Low molecular weight phosphotyrosine protein phosphatase (Homo sapiens), P24666; 0.22% of 360,000 active; inhibition, % at 20 µM;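 active = compounds that cut the enzyme signal by at least half of the control window in the single-dose screen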;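 also: plate controls were DMSO wells with enzyme plus substrate for no effect and substrate without enzyme for full effect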
Target sequence (P24666 whole entry, looked up): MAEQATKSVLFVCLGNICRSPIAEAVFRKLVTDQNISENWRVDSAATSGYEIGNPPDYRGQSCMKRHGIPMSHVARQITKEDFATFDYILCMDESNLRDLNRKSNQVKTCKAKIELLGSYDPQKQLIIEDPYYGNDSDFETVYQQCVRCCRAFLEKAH
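test system = LMPTP-A | amount = 0.625 nM LMPTP-A final | reagent = fluorogenic phosphatase substrate OMFP at 400 µM final | incubation = 50 min at room temperature | benchmarks = no-enzyme low control, uninhibited high control | medium = Bis-Tris pH 6.0, DTT, detergent | signal = fluorescence intensity of OMFP turnover product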
DNMT1 inh – human DNMT1 methyltransferase inhibitors, primary screen, biochemical, molecular beacon, fluorescence, HinP1I cleavage, uHTS; AID 588458, 2011; 0.83% of 360,000 active; inhibition (reported as % activation of signal), % at 10 µM; in the data active = inhibition above about 50%
DNMT1 inh conf – DNMT1 methyltransferase inhibitor retest, confirmation, biochemical, molecular beacon, fluorescence, single concentration; shares compounds with DNMT1 inh; 8% of 2,300 active; DNMT1 molecular beacon HinP1I cleavage; inhibition, % at 10 µM;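 active = average inhibition of at least 30% in the single-concentration confirmation test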
Beacon interf – shows spectral interference in the DNMT1 beacon assay. shares compounds with DNMT1 inh. DNMT1 molecular beacon spectral interference counterscreen, fluorescence 485/520. activation (fluorescence interference), % at 10 µM. 1% of 2,300 active;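 active = activation of at least 30% at 10 µM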;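 also: DNMT1 catalytic domain with a HinP1I cleavage step and a FAM/dabcyl DNA beacon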
Starred values were filed as active, the others as inactive; nt = not tested or not shown. A selection: hits, their analogues and other compounds. The true share with any hit is near 2.3%.

SMILES	SUMO1-SIM PPI	Rpn11 block	STEP block	Scp1 inh	LMPTP block	DNMT1 inh	DNMT1 inh conf	Beacon interf
CCCc1nnc(NS(=O)(=O)c2ccc(OC)cc2)s1	1	-4	-3	4	1	72*	2	2
Cc1ccc(/C(O)=C2/C(=O)C(=O)N(c3ccccn3)C2c2cccc([N+](=O)[O-])c2)cc1 (stereo unspecified)	-15	4	0	-1	5	3	nt	nt
COc1cccc(NC(=O)N2CCCC2C(=O)NC2CCCC2)c1 (stereo unspecified)	2	-1	-1	-1	1	0	nt	nt
O=c1nc(Nc2ccccc2)sc2ccc([N+](=O)[O-])cc12	-10	19	6	43	26	57*	1	-3
Cc1nc(SCC(=O)Nc2nc3ccccc3s2)c(C#N)c(C)c1C	1	2	1	-6	0	0	nt	nt
COc1ccccc1C1C2=C(CC(C)(C)CC2=O)N(CC(=O)O)C2=C1C(=O)CC(C)(C)C2	-8	-11	0	-8	-1	52*	7	9
CCC(C)NS(=O)(=O)c1ccc(F)c(C(=O)Nc2c(F)cc(F)cc2Br)c1 (stereo unspecified)	5	0	0	-9	1	-1	nt	nt
CCCSc1nc2c(c(=O)[nH]c(=O)n2C)n1Cc1ccc(C)cc1	1	-6	1	-2	0	54*	0	1
N=c1c(S(=O)(=O)c2ccc(Br)cc2)cc2c(=O)n3ccccc3nc2n1Cc1ccco1	12	15	16	23	40	86*	5	0
COc1cc(/C=C(\C#N)c2nc3ccccc3s2)ccc1OCC(=O)Nc1ccccc1	0	nt	-4	-9	2	57*	5	6
CC(=O)Nc1ccc(NC(=O)C(C)Sc2nnc(-c3cccs3)o2)cc1 (stereo unspecified)	3	8	-2	-7	0	-1	nt	nt
CN(C)C1CCCCC=CC(=O)NC1 (stereo unspecified)	3	0	-2	nt	-2	52*	7	7
CCCCCCn1c(=O)[nH]c2nc3cc(N)c(C)cc3nc2c1=O	-24	-126	-199	-3	-11	63*	74*	118*
COc1cc2c(=O)[nH]c3cc([N+](=O)[O-])ccc3c2cc1[N+](=O)[O-]	99*	4	3	nt	38	76*	-3	-5
O=C1C(Br)=Cc2cccc3cccc1c23	-31	-95	0	-6	0	28	nt	nt
CCCCn1c(N)c(N(C(=O)CSc2nncn2-c2ccccc2)C2CCCC2)c(=O)[nH]c1=O	1	-4	0	-9	-2	1	nt	nt
N#Cc1c(NCCN)nc(NCc2ccccc2)c2c1CCN(Cc1ccccc1)C2	0	4	2	22	27	77*	3	-2
O=C(Nc1ccc2nc(-c3ccco3)c(-c3ccco3)nc2c1)N1CCN(c2ccccn2)CC1	46*	-52	5	92*	87*	93*	0	-2
Cc1ccc(NS(=O)(=O)c2cccc3nsnc23)cc1	-33	-3	2	0	-1	0	nt	nt
COc1cccc2cc(-c3cc(=O)oc4cc(C)c(OCC(C)=O)cc34)oc12	1	0	-2	1	0	63*	1	-2
COc1ccccc1C=NN=C1c2ccccc2-c2ccccc21	-3	0	-1	-13	2	1	nt	nt
c1ccc(-c2cnn3c(-c4ccccc4)c(-c4ccccc4)nc3n2)cc1	-50	12	-190	6	-6	178*	13	60*
N#Cc1c2ccc(OCC(=O)NCc3ccco3)cc2n2ccccc12	7	-1	6	15	1	62*	1	0
CC1=C(C(=O)OC(C)C)C(c2ccc(C)o2)C(C(=O)OC(C)C)=C(C)N1	1	4	0	-4	5	1	nt	nt
O=C(O)C1CC2C3CC(C(=O)O)C(C3)C2C1 (stereo unspecified)	-2	5	-3	0	-1	75*	3	2
SMILES	SUMO1-SIM PPI	Rpn11 block	STEP block	Scp1 inh	LMPTP block	DNMT1 inh	DNMT1 inh conf	Beacon interf
CCn1cc(S(=O)(=O)NCCc2ccc(OC)c(OC)c2)cn1	-2	6	0	1	1	83*	3	0
Cc1cccc(C)c1-n1nnnc1C(c1cc2ccccc2o1)N1CCN(C/C=C/c2ccccc2)CC1 (stereo unspecified)	1	8	6	nt	6	63*	6	8
CCCCN1C(=O)/C(=C/C=C2/CC(C)(C)CN2C)SC1=S	-142	nt	-33	5	17	76*	81*	85*
CCOc1ccc(N2C(=O)CNC2=S)cc1	1	-1	3	-2	0	0	nt	nt
Clc1cccc(-c2nc(NCc3cccnc3)c3ccccc3n2)c1	10	-1	-1	-4	42	-10	nt	nt
O=C(COc1coc(CN2CCc3ccccc3C2)cc1=O)Nc1ccc(F)cc1F	7	-8	-3	-1	-1	-1	nt	nt
CN(CCOc1ccccc1)C(=S)Nc1ccc(OC(F)F)cc1	14	7	6	-3	6	7	nt	nt
O=C(CCl)N1N=C(c2ccco2)CC1c1ccco1 (stereo unspecified)	12	-18	16	40	8	87*	5	6
